Test results published in ChEMBL document CHEMBL5634098, “Hydrophobicity modulation via the substituents at positions 2 and 4 of 1,3,5-triazine to enhance therapeutic ability against Alzheimer's disease for potent serotonin 5-HT6R agents” (Eur J Med Chem, 2023).
Where “and” joins values, the source holds several entries; their conditions need not be identical. Identical values can stand only once.

Experiments:
[1] = Effect on Wistar rat memory assessed as total exploratory time in T2 session at 0.3 mg/kg, ip measured after 60 mins by novel object recognition test (reference value: 31.86 +/- 2.15 sec); assay type: toxicity, organism-based; conditions: in vivo, 1 h
In short: (§1)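 Rats given compound i.p. (2 mL/kg; vehicle 1% Tween 80) 60 min before T1 familiarization phase, without MK-801; doses 0.1–3 mg/kg. T2 recognition session 3 min; discrimination index (EB − EA)/(EA + EB) and total exploration time of both objects recorded; n = 6–8; mean ± SEM, one-way ANOVA/Bonferroni.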

[2] = Metabolic stability at phase II in rat liver microsomes assessed as compound remaining at 50 uM preincubated for 5 mins followed by UDPGA and NADPH addition and measured after 1 hr by LC-MS analysis; assay type: ADME, Microsome; conditions: time 65 min, read-out: Stability
[3] = Effect on Wistar rat memory assessed as total exploratory time in T2 session at 3 mg/kg, ip measured after 60 mins by novel object recognition test (reference value: 31.86 +/- 2.15 sec); assay type: toxicity, organism-based; conditions: in vivo, 1 h; in short: as §1
Rattus norvegicus [4] = test: Reversal of MK-801 induced memory impairment in Wistar rat assessed as total exploratory time at 3 mg/kg, ip pretreated for 30 mins followed by MK-801 administration and measured after 30 mins by novel object recognition test (reference value: 39.29 +/- 3.44 sec); assay type: functional; conditions: time 60 min, 1 h
Rattus norvegicus [5] = test: Reversal of MK-801 induced memory impairment in Wistar rat assessed as total exploratory time at 1 mg/kg, ip pretreated for 30 mins followed by MK-801 administration and measured after 30 mins by novel object recognition test (reference value: 39.29 +/- 3.44 sec); assay type: functional; conditions: time 60 min
HepG2 = test: Cytotoxicity against human HepG2 cells assessed as reduction in cell viability at 100 uM incubated for 72 hrs by MTS assay; assay type: toxicity, cell-based; conditions: hepg2, 72 h
In short: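 HepG2 hepatoma cells exposed 72 h to compounds at 1, 10, 50 and 100 μM; doxorubicin 1 μM as positive control, 1% DMSO in growth medium as negative control. Viability read by MTS assay, absorbance 490 nm.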

[6] = target: 5-hydroxytryptamine receptor 7 (Homo sapiens, UniProt P34969); test: Displacement of [3H]-5-CT from human 5-HT7 receptor expressed in HEK293 cell membranes assessed as inhibition constant incubated for 1 hr by Microbeta plate reader based analysis; set-up: species or system Membrane
Rattus norvegicus [7] = test: Reversal of MK-801 induced memory impairment in Wistar rat assessed as total exploratory time at 0.1 mg/kg, ip pretreated for 30 mins followed by MK-801 administration and measured after 30 mins by novel object recognition test (reference value: 39.29 +/- 3.44 sec); assay type: functional; conditions: time 60 min, 1 h
Rattus norvegicus [8] = test: Reversal of MK-801 induced memory impairment in Wistar rat assessed as total exploratory time at 0.3 mg/kg, ip pretreated for 30 mins followed by MK-801 administration and measured after 30 mins by novel object recognition test (reference value: 39.29 +/- 3.44 sec); assay type: functional; conditions: time 60 min, 1 h
D(2) dopamine receptor = D(2) dopamine receptor (Homo sapiens, UniProt P14416); test: Displacement of [3H]-raclopride from human D2 receptor expressed in HEK293 cell membranes assessed as inhibition constant incubated for 1 hr by Microbeta plate reader based analysis; set-up: species or system Membrane
[9] = Effect on Wistar rat memory assessed as total exploratory time in T2 session at 1 mg/kg, ip measured after 60 mins by novel object recognition test (reference value: 31.86 +/- 2.15 sec); assay type: toxicity, organism-based; conditions: in vivo, 1 h; in short: as §1
[10] = Effect on Wistar rat memory assessed as total exploratory time in T2 session at 0.1 mg/kg, ip measured after 60 mins by novel object recognition test (reference value: 31.86 +/- 2.15 sec); assay type: toxicity, organism-based; conditions: in vivo, 1 h; in short: as §1
[11] = Aqueous solubility of compound at 10 mg boiled for 5 mins and incubated overnight by UV spectroscopy; assay type: physicochemical; conditions: aqueous medium
[12] = target: 5-hydroxytryptamine receptor 2A (Homo sapiens, UniProt P28223); test: Displacement of [3H]-ketanserin from human 5-HT2A receptor expressed in HEK293 cell membranes assessed as inhibition constant incubated for 1 hr by Microbeta plate reader based analysis; set-up: species or system Membrane
[13] = Permeability of compound at 200 uM incubated for 5 hrs by PAMPA assay; assay type: ADME; conditions: read-out: permeability
[14] = target: T1, 5-hydroxytryptamine receptor 1A (Homo sapiens, UniProt P08908); test: Displacement of [3H]-8-OH-DPAT from human 5-HT1A receptor expressed in HEK293 cell membranes assessed as inhibition constant incubated for 1 hr by Microbeta plate reader based analysis; set-up: species or system Membrane
T1 sequence (P08908 whole entry): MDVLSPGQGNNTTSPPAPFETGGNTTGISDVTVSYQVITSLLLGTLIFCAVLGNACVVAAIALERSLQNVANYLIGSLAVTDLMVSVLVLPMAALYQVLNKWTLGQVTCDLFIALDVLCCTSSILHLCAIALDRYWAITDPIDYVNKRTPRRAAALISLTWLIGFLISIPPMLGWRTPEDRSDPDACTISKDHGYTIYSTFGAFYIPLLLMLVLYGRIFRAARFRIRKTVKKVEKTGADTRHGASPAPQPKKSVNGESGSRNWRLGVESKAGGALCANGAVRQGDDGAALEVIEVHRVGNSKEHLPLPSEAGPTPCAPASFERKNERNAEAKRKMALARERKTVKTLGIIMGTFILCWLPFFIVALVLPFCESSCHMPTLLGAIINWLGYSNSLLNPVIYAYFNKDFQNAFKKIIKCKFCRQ

Chain of D(2) dopamine receptor (P14416 whole entry): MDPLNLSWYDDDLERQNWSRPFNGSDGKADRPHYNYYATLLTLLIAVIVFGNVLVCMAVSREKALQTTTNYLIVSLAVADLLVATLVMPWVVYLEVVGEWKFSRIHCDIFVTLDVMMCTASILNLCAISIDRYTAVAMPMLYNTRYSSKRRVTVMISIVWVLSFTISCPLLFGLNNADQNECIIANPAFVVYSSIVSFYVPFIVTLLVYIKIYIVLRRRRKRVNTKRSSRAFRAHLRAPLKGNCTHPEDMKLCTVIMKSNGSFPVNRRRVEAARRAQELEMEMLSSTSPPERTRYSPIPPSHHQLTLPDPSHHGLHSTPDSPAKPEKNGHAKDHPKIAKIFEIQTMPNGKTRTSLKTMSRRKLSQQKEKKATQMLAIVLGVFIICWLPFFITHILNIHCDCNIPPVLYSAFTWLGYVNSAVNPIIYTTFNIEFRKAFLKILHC
Chain of 5-hydroxytryptamine receptor 2A (P28223 whole entry): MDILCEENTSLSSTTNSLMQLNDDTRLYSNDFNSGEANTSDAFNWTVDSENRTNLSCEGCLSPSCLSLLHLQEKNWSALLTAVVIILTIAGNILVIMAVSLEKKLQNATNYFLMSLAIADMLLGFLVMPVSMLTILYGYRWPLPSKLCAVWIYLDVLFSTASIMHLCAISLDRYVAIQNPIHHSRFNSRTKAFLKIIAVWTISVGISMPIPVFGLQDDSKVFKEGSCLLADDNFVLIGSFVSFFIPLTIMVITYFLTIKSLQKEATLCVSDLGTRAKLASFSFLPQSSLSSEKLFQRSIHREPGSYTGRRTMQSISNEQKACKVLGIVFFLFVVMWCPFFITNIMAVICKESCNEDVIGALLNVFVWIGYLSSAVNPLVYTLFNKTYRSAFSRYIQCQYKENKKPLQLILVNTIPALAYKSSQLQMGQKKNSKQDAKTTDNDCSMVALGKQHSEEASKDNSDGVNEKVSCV
Chain of 5-hydroxytryptamine receptor 7 (P34969 whole entry): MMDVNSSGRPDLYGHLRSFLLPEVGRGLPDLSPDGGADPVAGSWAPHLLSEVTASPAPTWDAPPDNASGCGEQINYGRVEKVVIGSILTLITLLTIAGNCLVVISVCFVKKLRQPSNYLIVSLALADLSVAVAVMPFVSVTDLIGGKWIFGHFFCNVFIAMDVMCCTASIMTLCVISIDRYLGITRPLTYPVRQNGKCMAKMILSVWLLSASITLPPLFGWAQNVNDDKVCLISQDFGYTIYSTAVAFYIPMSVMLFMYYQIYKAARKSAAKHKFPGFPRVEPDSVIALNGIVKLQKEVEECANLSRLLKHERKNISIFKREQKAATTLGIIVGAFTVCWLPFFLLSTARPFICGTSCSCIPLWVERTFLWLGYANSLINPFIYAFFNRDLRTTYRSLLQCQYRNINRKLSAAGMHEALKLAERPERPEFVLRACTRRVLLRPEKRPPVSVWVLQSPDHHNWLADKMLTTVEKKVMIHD

**Q.** For `CCC(Oc1cc(F)ccc1F)c1nc(N)nc(N2CCN(C)CC2)n1` (stereo unspecified), which Time [1] is on record?
**A.** 34.63 s

**Q.** And the remaining at 1 h, 50 µM [2]?
**A.** 82.6%

**Q.** And the Time [3]?
**A.** 31.63 s

**Q.** And the Time (Rattus norvegicus [4])?
**A.** 27.75 s

**Q.** What about the Time (Rattus norvegicus [5]) of the same compound?
**A.** 32.57 s

**Q.** What about the Activity (HepG2) of the same compound?
**A.** Non-Toxic

**Q.** And the Ki [6]?
**A.** 11.5 µM

**Q.** What about the Time (Rattus norvegicus [7]) of the same compound?
**A.** 33.25 s

**Q.** And the Time (Rattus norvegicus [8])?
**A.** 31 s

**Q.** And the Ki (D(2) dopamine receptor)?
**A.** 1630 nM

**Q.** And the Time [9]?
**A.** 39.38 s

**Q.** What about the Time [10] of the same compound?
**A.** 38.29 s

**Q.** What about the solubility at 5 min [11] of the same compound?
**A.** 79 µg/mL and 217 µM

**Q.** And the Ki [12]?
**A.** 573 nM

**Q.** And the Papp at 5 h, 200 µM [13]?
**A.** 20.6 ×10⁻⁶ cm/s

**Q.** And the Ki [14]?
**A.** 3.04 µM
